Measured values: PubChem BioAssay AID652205 (Vanderbilt Specialized Chemistry Center, 2013)
Activity calls are given as the source filed them. The rule behind the calls is not given here.

Biological target: Metabotropic glutamate receptor 6 (Homo sapiens) (UniProt O15303)
Assay: human mGlu6 allosteric modulation, selectivity assay for mGlu5 silent allosteric modulator project, cell-based, HEK293A, Galpha15, calcium mobilization (AID 652205)
Settings: HEK293A hmGlu6+Galpha15, Fluo4 calcium mobilization, glutamate CRC; at 10 µM
In short: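 system = HEK293 cells co-expressing human mGlu6 receptor and Galpha15 | medium = HEPES-buffered HBSS with probenecid, pH 7.4 | reagent = glutamate, 9-point series 10 nM to 1 mM, added at 80 s | times = dye loading 60 min, 37 °C, compound at 20 s | detection = Fluo-4 calcium mobilization fluorescence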

Chain of Metabotropic glutamate receptor 6 (Homo sapiens) (O15303 whole entry, looked up): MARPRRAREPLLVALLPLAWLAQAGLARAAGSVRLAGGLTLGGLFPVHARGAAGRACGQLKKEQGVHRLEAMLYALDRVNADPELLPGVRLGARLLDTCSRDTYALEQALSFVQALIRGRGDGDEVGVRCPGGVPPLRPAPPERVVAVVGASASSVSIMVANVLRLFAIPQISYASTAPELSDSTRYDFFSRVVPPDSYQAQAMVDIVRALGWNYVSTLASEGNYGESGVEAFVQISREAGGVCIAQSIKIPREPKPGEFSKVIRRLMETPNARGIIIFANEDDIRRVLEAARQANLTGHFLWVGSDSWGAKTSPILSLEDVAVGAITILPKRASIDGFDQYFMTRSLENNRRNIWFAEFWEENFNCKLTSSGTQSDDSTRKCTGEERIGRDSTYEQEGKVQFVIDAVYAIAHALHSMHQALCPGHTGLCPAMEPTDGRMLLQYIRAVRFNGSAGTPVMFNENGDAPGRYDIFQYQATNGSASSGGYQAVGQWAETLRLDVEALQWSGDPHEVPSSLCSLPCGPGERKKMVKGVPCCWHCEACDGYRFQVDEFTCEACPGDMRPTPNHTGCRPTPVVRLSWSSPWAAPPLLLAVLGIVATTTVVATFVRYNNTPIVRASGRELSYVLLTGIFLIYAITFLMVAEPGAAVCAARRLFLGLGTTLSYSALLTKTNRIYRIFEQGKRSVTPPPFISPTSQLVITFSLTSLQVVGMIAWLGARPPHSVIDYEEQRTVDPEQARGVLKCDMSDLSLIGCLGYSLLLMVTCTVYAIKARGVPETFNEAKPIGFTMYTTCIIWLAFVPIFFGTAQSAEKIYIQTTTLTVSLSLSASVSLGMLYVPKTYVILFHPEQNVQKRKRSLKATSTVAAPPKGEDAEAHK

O=C(c1ccc(C#Cc2cccc(F)c2)cn1)N1CC2CC2C1 (stereo unspecified)
glutamate EC50 fold shift: 0.859 (inactive)
